From ChEMBL document CHEMBL3867440, “Hernandezine, a Bisbenzylisoquinoline Alkaloid with Selective Inhibitory Activity against Multidrug-Resistance-Linked ATP-Binding Cassette Drug Transporter ABCB1” (J Nat Prod, 2016)

Experiments:
[1] = target: T1, ATP-dependent translocase ABCB1 (Homo sapiens, UniProt P08183); test: Inhibition of human ABCB1 transfected in HEK293 cells assessed as potentiation of doxorubicin-induced cytotoxicity by measuring doxorubicin resistance ratio at 1000 nM after 72 hrs by CCK8 assay relative to parental HEK293 cells (reference value: 96); format: cell-based; settings: hek293, 72 h, 1 µM
[2] = target: T1, ATP-dependent translocase ABCB1; test: Inhibition of ABCB1 in human KBV1 cells assessed as potentiation of doxorubicin-induced cytotoxicity by measuring doxorubicin resistance ratio at 1000 nM after 72 hrs by MTT assay relative to parental KB-3-1 cells (reference value: 34); format: cell-based; settings: kbv1, 72 h, 1 µM
Outline: (§1)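 Cells were kept in drug-free DMEM with 10% FCS for 7 days before assay, then plated at 5000 cells/well for 24 h. Drug at various concentrations was added with a nontoxic fixed level of modulator for 72 h, and the read-out was MTT. IC50 came from fitted curves (≥3 experiments). RR = IC50 of the resistant line / IC50 of the parental line.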

[3] = target: T1, ATP-dependent translocase ABCB1; test: Inhibition of ABCB1 in human KBV1 cells assessed as potentiation of colchicine-induced cytotoxicity by measuring colchicine resistance ratio at 1000 nM after 72 hrs by MTT assay relative to parental KB-3-1 cells (reference value: 55); format: cell-based; settings: kbv1, 72 h, 1 µM; outline: as §1
[4] = target: T1, ATP-dependent translocase ABCB1; test: Inhibition of ABCB1 in human NCI-ADR-RES cells assessed as potentiation of doxorubicin-induced cytotoxicity by measuring doxorubicin resistance ratio at 1000 nM after 72 hrs by MTT assay relative to parental OVCAR8 cells (reference value: 46); format: cell-based; settings: ovcar-8, 72 h, 1 µM; outline: as §1
[5] = target: T1, ATP-dependent translocase ABCB1; test: Inhibition of ABCB1 in human NCI-ADR-RES cells assessed as potentiation of vincristine-induced cytotoxicity by measuring vincristine resistance ratio at 1000 nM after 72 hrs by MTT assay relative to parental OVCAR8 cells (reference value: 435); format: cell-based; settings: ovcar-8, 72 h, 1 µM; outline: as §1
KB 3-1 [6] = test: Induction of apoptosis in human KB-3-1 cells assessed as viable cells at 1 uM after 48 hrs by Annexin V-FITC/propidium iodide staining based FACS analysis (reference value: 88.4%); format: functional; settings: KB 3-1, 48 h, read-out: Activity
KB 3-1 [7] = test: Induction of apoptosis in human KB-3-1 cells assessed as early apoptotic cells at 1 uM after 48 hrs by Annexin V-FITC/propidium iodide staining based FACS analysis (reference value: 5.1%); format: functional
KB 3-1 [8] = test: Induction of apoptosis in human KB-3-1 cells assessed as late apoptotic cells at 1 uM after 48 hrs by Annexin V-FITC/propidium iodide staining based FACS analysis (reference value: 5.8%); format: functional
KB 3-1 [9] = test: Induction of apoptosis in human KB-3-1 cells assessed as necrotic cells at 1 uM after 48 hrs by Annexin V-FITC/propidium iodide staining based FACS analysis (reference value: 0.7%); format: functional
KB-V1 [10] = test: Induction of apoptosis in human KBV1 cells assessed as viable cells at 1 uM after 48 hrs by Annexin V-FITC/propidium iodide staining based FACS analysis (reference value: 86.1%); format: functional; settings: KB-V1, 48 h, read-out: Activity
KB-V1 [11] = test: Induction of apoptosis in human KBV1 cells assessed as early apoptotic cells at 1 uM after 48 hrs by Annexin V-FITC/propidium iodide staining based FACS analysis (reference value: 5.3%); format: functional
KB-V1 [12] = test: Induction of apoptosis in human KBV1 cells assessed as late apoptotic cells at 1 uM after 48 hrs by Annexin V-FITC/propidium iodide staining based FACS analysis (reference value: 7.6%); format: functional
KB-V1 [13] = test: Induction of apoptosis in human KBV1 cells assessed as necrotic cells at 1 uM after 48 hrs by Annexin V-FITC/propidium iodide staining based FACS analysis (reference value: 1%); format: functional
KB 3-1 [14] = test: Potentiation of colchicine-induced apoptosis in human KB-3-1 cells assessed as viable cells at 1 uM after 48 hrs by Annexin V-FITC/propidium iodide staining based FACS analysis (reference value: 38.9%); format: functional; settings: KB 3-1, 48 h, read-out: Activity
KB 3-1 [15] = test: Potentiation of colchicine-induced apoptosis in human KB-3-1 cells assessed as early apoptotic cells at 1 uM after 48 hrs by Annexin V-FITC/propidium iodide staining based FACS analysis (reference value: 30.5%); format: functional
KB 3-1 [16] = test: Potentiation of colchicine-induced apoptosis in human KB-3-1 cells assessed as late apoptotic cells at 1 uM after 48 hrs by Annexin V-FITC/propidium iodide staining based FACS analysis (reference value: 25.7%); format: functional
KB 3-1 [17] = test: Potentiation of colchicine-induced apoptosis in human KB-3-1 cells assessed as necrotic cells at 1 uM after 48 hrs by Annexin V-FITC/propidium iodide staining based FACS analysis (reference value: 4.9%); format: functional
[18] = target: T1, ATP-dependent translocase ABCB1; test: Inhibition of ABCB1 in human KBV1 cells assessed as potentiation of vincristine-induced cytotoxicity by measuring vincristine resistance ratio at 1000 nM after 72 hrs by MTT assay relative to parental KB-3-1 cells (reference value: 356); format: cell-based; settings: kbv1, 72 h, 1 µM; outline: as §1
[19] = target: T1, ATP-dependent translocase ABCB1; test: Inhibition of ABCB1 in human NCI-ADR-RES cells assessed as potentiation of colchicine-induced cytotoxicity by measuring colchicine resistance ratio at 1000 nM after 72 hrs by MTT assay relative to parental OVCAR8 cells (reference value: 59); format: cell-based; settings: ovcar-8, 72 h, 1 µM; outline: as §1
HEK293 = test: Inhibition of human wild-type ABCG2 transfected in HEK293 cells assessed as potentiation of mitoxantrone-induced cytotoxicity by measuring mitoxantrone resistance ratio at 3000 nM after 72 hrs by CCK8 assay relative to parental HEK293 cells

T1 sequence (P08183 whole entry): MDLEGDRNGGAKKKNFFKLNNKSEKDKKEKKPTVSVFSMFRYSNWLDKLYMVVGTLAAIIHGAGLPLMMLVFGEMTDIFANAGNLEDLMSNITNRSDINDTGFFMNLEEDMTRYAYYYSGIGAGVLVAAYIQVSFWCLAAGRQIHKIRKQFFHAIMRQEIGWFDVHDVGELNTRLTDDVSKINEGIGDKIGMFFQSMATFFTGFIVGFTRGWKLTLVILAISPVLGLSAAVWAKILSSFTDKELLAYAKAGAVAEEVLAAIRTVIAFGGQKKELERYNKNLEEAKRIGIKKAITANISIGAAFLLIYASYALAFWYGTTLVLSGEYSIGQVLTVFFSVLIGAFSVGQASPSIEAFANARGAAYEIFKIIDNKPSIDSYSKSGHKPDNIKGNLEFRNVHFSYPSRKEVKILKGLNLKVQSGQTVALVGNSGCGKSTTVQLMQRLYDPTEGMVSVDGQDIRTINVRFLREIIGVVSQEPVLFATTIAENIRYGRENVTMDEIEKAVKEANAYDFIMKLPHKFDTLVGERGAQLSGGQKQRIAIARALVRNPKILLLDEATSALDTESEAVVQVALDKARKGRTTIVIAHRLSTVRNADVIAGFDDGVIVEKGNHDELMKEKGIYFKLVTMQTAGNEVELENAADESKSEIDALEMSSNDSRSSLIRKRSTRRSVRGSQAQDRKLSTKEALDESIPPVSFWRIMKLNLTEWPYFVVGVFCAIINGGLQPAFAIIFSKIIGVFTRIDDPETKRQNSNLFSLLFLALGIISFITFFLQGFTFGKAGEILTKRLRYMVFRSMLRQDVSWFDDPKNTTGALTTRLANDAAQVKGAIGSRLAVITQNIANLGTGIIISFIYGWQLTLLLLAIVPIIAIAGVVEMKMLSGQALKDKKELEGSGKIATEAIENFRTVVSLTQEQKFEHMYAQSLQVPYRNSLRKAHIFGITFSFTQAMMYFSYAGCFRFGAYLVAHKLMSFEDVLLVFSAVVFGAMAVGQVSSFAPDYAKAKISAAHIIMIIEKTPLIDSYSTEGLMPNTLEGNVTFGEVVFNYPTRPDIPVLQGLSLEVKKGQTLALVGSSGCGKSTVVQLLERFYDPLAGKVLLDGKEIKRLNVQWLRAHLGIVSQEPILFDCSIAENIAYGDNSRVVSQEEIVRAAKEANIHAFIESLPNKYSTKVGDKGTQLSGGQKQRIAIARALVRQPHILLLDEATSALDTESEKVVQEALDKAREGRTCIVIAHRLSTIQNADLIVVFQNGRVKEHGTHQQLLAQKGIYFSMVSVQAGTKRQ

COc1cc2c(cc1OC)CN(CCc1ccc(NC(=O)c3cc(OC)c(OC)cc3NC(=O)c3cnc4ccccc4c3)cc1)CC2 [TARIQUIDAR]
Ratio [1]: 5 | Ratio [2]: 1 | Ratio [3]: 1 | Ratio [4]: 3 | Ratio [5]: 4 | viability at 1 µM (KB 3-1 [6]): 92.1% | Activity (KB 3-1 [7]): 3.3% | Activity (KB 3-1 [8]): 4.4% | Activity (KB 3-1 [9]): 0.2% | viability at 1 µM (KB-V1 [10]): 91.1% | Activity (KB-V1 [11]): 3.5% | Activity (KB-V1 [12]): 5.2% | Activity (KB-V1 [13]): 0.2% | viability at 1 µM (KB 3-1 [14]): 37.2% | Activity (KB 3-1 [15]): 30.2% | Activity (KB 3-1 [16]): 27% | Activity (KB 3-1 [17]): 5.6% | Ratio [18]: 1 | Ratio [19]: 1

COc1ccc2c3c([nH]c2c1)[C@H](C=C(C)C)N1C(=O)[C@@H]2CCCN2C(=O)[C@@H]1C3
Ratio (HEK293): 7
